Measurements gathered from unrelated publications.
Target: Eukaryotic translation initiation factor 2-alpha kinase 3 (EIF2AK3, Homo sapiens, UniProt Q9NZJ5)
Sequence (Q9NZJ5 30-1116, as in one of the studies): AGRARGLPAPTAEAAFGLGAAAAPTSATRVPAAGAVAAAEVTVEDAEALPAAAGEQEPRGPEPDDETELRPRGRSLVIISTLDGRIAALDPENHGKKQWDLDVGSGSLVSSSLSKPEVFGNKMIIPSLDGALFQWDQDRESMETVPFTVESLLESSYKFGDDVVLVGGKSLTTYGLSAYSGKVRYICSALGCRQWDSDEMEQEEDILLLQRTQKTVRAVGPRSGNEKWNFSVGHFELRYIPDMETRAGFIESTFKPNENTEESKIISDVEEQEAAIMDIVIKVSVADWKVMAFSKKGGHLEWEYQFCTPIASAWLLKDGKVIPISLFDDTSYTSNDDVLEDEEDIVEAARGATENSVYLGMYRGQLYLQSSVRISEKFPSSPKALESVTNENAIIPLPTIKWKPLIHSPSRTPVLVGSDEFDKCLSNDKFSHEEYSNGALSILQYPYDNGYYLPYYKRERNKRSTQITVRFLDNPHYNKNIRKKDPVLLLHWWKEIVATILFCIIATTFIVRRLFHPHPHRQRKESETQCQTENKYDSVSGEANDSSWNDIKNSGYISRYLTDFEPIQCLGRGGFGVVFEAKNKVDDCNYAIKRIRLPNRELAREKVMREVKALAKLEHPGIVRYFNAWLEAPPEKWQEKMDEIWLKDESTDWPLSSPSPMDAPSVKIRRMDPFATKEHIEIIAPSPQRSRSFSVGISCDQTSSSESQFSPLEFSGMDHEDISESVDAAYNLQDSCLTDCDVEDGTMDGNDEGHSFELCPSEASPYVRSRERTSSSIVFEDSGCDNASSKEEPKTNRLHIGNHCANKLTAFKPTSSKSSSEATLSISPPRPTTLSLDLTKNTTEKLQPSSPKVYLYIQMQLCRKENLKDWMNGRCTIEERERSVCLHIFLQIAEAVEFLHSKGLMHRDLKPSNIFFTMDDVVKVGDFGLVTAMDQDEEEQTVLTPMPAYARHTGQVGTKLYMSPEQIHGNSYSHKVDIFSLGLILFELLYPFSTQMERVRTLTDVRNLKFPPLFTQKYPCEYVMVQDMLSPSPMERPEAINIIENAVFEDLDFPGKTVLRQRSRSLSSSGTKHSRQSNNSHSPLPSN

| Compound | read-out | mode | technique | concentration | quantity | result |
| --- | --- | --- | --- | --- | --- | --- |
| Cc1cc(NC(=O)c2cccc3cc(-c4cccc5[nH]nc(N)c45)ccc23)ccc1F | enzyme activity | inhibitor |  | 0.1 µM | activity vs control | 94% |
| CCN(CC)c1ccc(C2=NNC(=O)CC2C)cc1[N+](=O)[O-] (stereo not drawn) | enzyme activity | inhibitor |  | 10 µM | remaining activity | 110% |
| COc1cccc2c(NCc3ccccc3)nc(-n3c(N)nc4ccccc43)nc12 | target engagement in cells | inhibitor | chemoproteomics | 20 mM | inhibition | -7.4% |
| Cc1cnc(NC2CCOCC2)nc1-n1cnc(C(=O)NC(CN)c2cc(F)cc(Cl)c2)c1 (stereo not drawn) | enzyme activity | inhibitor | radiometric | 1 µM | remaining activity | 101% |
| CN1CC(Oc2cnc(C#N)cc2-c2ccn3nc(NC(=O)C4CC4)cc3c2)C1 | enzyme activity | inhibitor |  | 1 µM | inhibition | 0% |
| COc1cc(/C=C/C(=O)CC(=O)/C=C/c2ccc(O)c(OC)c2)ccc1O | enzyme activity | inhibitor |  | 1 µM | activity vs control | 95% |
| COc1cc(Nc2cnc(C#N)c(O[C@H](C)CN(C)C)n2)ncc1-c1cnn(C)c1 | enzyme activity | inhibitor | radiometric | 1 µM | remaining activity | 101% |
| CC/C(=N\NC(=O)NCc1cccc(O)c1)c1ccc(O)c(C)c1O | enzyme activity | inhibitor |  | 0.1 µM | inhibition | 4.2% |
| CC(C)(C)c1nc2c(s1)c1nc(N)ncc1c1ccc(NS(=O)(=O)c3c(F)cccc3F)c(F)c12 | enzyme activity | inhibitor | radiometric | 1 µM | remaining activity | 47% |
| CNC(=O)c1cc2c(Oc3ccc(NC(=O)C4(C(=O)Nc5ccc(F)cc5)CC4)cc3)ccnc2cc1OC | enzyme activity | inhibitor | radiometric | 1 µM | inhibition | 73% |
| Cc1ccc(C(=O)NCc2ccsc2)cc1C#Cc1cn(C(C)C)c2ncnc(N)c12 | enzyme activity | inhibitor |  | 1 µM | activity vs control | 82% |
| CC(C)(C)c1nc(-c2cccc(NS(=O)(=O)c3c(F)cccc3F)c2F)c(-c2ccnc(N)n2)s1 | enzyme activity | inhibitor | radiometric | 1 µM | remaining activity | 4% |
| CCCCNc1ncc2c(-c3ccc(F)cc3)nn(C[C@H]3CC[C@H](N)CC3)c2n1 | target engagement in cells | inhibitor | chemoproteomics | 20 mM | inhibition | 17% |
| Cc1ccc(NC(=O)c2ccc(C)c(C(F)(F)F)c2)cc1C#Cc1nn(C2CCC(O)CC2)c2ncnc(N)c12 (stereo not drawn) | cell-free assay |  |  | 10 µM | remaining signal | 39% |
| FC(F)(F)Oc1cccc(-c2cnc3ccc(-c4ccncc4)nn23)c1 | enzyme activity | inhibitor | radiometric | 1 µM | activity vs control | 74% |
